The target in experiment [1] is T1, exonuclease-deficient bacteriophage T4 DNA polymerase (gp43 exo−) (Enterobacteria phage T4, UniProt P04415, D219A).
T1 sequence (P04415 1-898 D219A): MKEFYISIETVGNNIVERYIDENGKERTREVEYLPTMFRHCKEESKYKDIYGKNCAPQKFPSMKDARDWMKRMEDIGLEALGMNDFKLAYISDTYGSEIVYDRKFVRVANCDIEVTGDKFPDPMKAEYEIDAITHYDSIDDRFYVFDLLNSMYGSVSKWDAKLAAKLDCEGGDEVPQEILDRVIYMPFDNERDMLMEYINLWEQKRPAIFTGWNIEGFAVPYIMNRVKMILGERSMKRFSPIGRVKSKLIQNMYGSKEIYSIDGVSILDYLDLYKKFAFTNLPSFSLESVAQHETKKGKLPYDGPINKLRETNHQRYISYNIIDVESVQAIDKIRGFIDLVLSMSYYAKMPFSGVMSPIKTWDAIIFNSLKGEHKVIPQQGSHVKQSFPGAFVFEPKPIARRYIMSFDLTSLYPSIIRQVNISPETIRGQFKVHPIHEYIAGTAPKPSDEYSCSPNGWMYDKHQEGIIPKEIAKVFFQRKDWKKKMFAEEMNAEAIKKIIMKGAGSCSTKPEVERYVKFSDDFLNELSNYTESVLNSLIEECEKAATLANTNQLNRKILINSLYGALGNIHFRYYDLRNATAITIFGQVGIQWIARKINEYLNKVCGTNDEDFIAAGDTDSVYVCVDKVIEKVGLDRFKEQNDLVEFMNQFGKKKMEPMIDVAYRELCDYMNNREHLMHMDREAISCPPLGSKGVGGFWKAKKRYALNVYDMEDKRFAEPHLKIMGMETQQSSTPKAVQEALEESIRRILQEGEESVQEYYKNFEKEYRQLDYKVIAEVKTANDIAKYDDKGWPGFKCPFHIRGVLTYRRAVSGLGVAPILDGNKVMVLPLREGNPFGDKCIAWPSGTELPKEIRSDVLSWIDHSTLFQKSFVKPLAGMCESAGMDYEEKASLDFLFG
Conditions: opposite thymine, cited from earlier work; for Kd: read-out: Kd, app.

For experiment [2], the target named is T1, exonuclease-deficient bacteriophage T4 DNA polymerase (gp43 exo−). To be noted: single abasic site, cited from earlier work; for Kd: read-out: Kd, app.
Experiment [3] shares this target. Conditions: double abasic site, cited from earlier work; for Kd: read-out: Kd, app.
The target is the same in experiment [4]. Conditions: blunt end DNA, cited from earlier work; for Kd: read-out: Kd, app.
For experiment [5], the target named is T2, bacteriophage T4 DNA polymerase (gp43 exo−) (Enterobacteria phage T4, UniProt P04415, D219A).
T2 sequence (P04415 1-898 D219A): T1 sequence (P04415 1-898 D219A)
The format is biochemical. To be noted: 150 µM dXTP, then 500 µM dGTP, quenched at 180 s; 13/20SP-mer. Put shortly:
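Exonuclease-deficient T4 gp43 (D219A), 500 nM, with 250 nM 5′-32P-labelled 13/20SP-mer, in 25 mM Tris–OAc pH 7.5, 150 mM KOAc, 10 mM 2-mercaptoethanol and 10 mM Mg2+ at 25°C. Test nucleotide (150 µM) was inserted for 5 min, then 500 µM dGTP was added. Reactions were quenched with 350 mM EDTA and resolved on 20% sequencing gels. Extended versus non-extended primer was quantified by phosphorimaging, corrected for the zero point.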

Experiment [6] concerns the target T2, bacteriophage T4 DNA polymerase (gp43 exo−). To be noted: previously demonstrated; cited from earlier work.

The source of these data is publication PMC3045600 (Nucleic Acids Research, 2010).

“And” between values parts separate entries of the source, which are not always exact repeats. Equal entries are not always repeated. Where two headings read alike, the source gives them in different places.

For `O=[N+]([O-])c1ccc2c(ccn2C2CC(O)C(COP(=O)(O)OP(=O)(O)OP(=O)(O)O)O2)c1` (stereo not shown) [5-NITP], the kpol in experiment [1] is 0.9 ± 0.1 s⁻¹; in experiment [2], 126 s⁻¹ and 126 ± 7 s⁻¹; in experiment [3], 70 ± 6 s⁻¹; in experiment [4] it was 0.015 ± 0.004 s⁻¹. Also, the “kpol/Kd, app” value in experiment [1] is 100 000 M^−1 s^−1; in experiment [2], 7 000 000 M^−1 s^−1; in experiment [3], 3 890 000 M^−1 s^−1; in experiment [4], 710 M⁻¹ s⁻¹. The Kd in experiment [1] was 9 ± 1 µM; in experiment [2] it was 18 ± 3 µM; in experiment [3], 18 ± 5 µM; in experiment [4], 21 ± 8 µM. In addition, the “Extension beyond the nucleotide paired opposite an abasic site” value in experiment [5] was “does not extend”.
Consider `O=P(O)(O)OP(=O)(O)OP(=O)(O)OC[C@H]1O[C@@H](n2ccc3cc(-c4ccccc4)ccc32)C[C@@H]1O` [5-PhITP], for which the kpol was 0.16 ± 0.01 s⁻¹ in experiment [1]; 53 s⁻¹ and 53 ± 4 s⁻¹ in experiment [2]; 45 ± 3 s⁻¹ in experiment [3]; 0.007 ± 0.004 s⁻¹ in experiment [4]. The figures for the “kpol/Kd, app” value in experiment [1], in experiment [3] and in experiment [4] were 6400 M⁻¹ s⁻¹, 3 750 000 M^−1 s^−1 and 160 M⁻¹ s⁻¹, respectively. The Kd was 25 ± 7 µM in experiment [1], 14 ± 3 µM in experiment [2], 12 ± 2 µM in experiment [3] and 45 ± 8 µM in experiment [4]. Besides, in experiment [5], the “Extension beyond the nucleotide paired opposite an abasic site” value is recorded as “does not extend”.
Regarding `Nc1nc2c(ncn2[C@H]2C[C@H](O)[C@@H](COP(=O)(O)OP(=O)(O)OP(=O)(O)O)O2)c(=O)[nH]1` [dGTP], the “Extension beyond the nucleotide paired opposite an abasic site” value in experiment [6] is reported as “extends beyond”.
For `Nc1ncnc2c1ncn2[C@H]1C[C@H](O)[C@@H](COP(=O)(O)OP(=O)(O)OP(=O)(O)O)O1` [dATP], the kpol in experiment [1] is 100 ± 10 s⁻¹; in experiment [2], 0.15 ± 0.01 s⁻¹; in experiment [3], 0.55 ± 0.05 s⁻¹. In addition, the “kpol/Kd, app” value in experiment [1] is 10 000 000 M^−1 s^−1; in experiment [2] it was 4300 M⁻¹ s⁻¹; in experiment [3] it was 3500 M⁻¹ s⁻¹. In addition, the Kd is 10 ± 2 µM in experiment [1], 35 ± 5 µM in experiment [2] and 157 ± 28 µM in experiment [3]. The “Extension beyond the nucleotide paired opposite an abasic site” value in experiment [6] was “extends beyond”; in experiment [5], “showed extension beyond the abasic site”.
